Bioassay records deposited in PubChem BioAssay by several laboratories.
PKA-R1A activ = activators of PKA-R1A complex; P00514+P68181; PKA-R1A dissociation, Cy5-IP20 fluorescence polarization; scaled: DMSO 0%, 113 µM cGMP 100%; activation, % at 11.4 µM; actives 0.083% (n = 340,000); AID 504707;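 active = percent activation above the mean of all tested compounds plus 3 SD, cut at about 19% in these data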;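 also: higher means more PKAc released from R1A so a rise in polarization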
S100A4 inh HTS = inhibitors of human S100A4 binding to myosin IIA peptide. P26447. actives 0.14% (n = 360,000). inhibition, % at 10.7 µM. S100A4/TAMRA-MyoIIA peptide fluorescence polarization;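 active = mean inhibition of at least 70% across replicates, with every replicate also reaching that level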
Target sequence (P26447 whole entry, looked up): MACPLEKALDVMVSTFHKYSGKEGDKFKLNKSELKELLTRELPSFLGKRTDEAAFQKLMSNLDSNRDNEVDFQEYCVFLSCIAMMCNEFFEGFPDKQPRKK
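Material: human S100A4 monomer with TAMRA-labelled myosin IIA peptide; buffer or medium: HEPES pH 7.2 with CaCl2, KCl, NaCl, DTT, Triton; compound dosing: one concentration per compound; schedule: 5 min incubation before reading; benchmarks: neutral control DMSO, positive control TFP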
SIRT5 block = blocks human SIRT5 desuccinylation of peptide | AID 652115 | actives 1.1% (n = 330,000) | Purified SirT5, succinyl-peptide AMC, trypsin-coupled fluorescence | inhibition, % at 15 µM; in the data active = inhibition above about 15%
PKA-R2B activ = activates the human PKA-R2B holoenzyme complex | activation, % at 11.4 µM | PKA-R2B holoenzyme dissociation, Cy5-IP20 fluorescence polarization; R2B truncated from residue 108, S112A mutant; 0% DMSO only, 100% 113 µM cGMP | AID 504700 | actives 0.079% (n = 340,000) | P22694+P31323;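 active = activation above a cutoff set at the mean over all compounds plus 3 SD, cut at about 18% in these data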;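 also: higher means more holoenzyme dissociation and a rise in polarization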
Target sequence (P31323 whole entry, looked up, other chains not shown, the tested form may be a part): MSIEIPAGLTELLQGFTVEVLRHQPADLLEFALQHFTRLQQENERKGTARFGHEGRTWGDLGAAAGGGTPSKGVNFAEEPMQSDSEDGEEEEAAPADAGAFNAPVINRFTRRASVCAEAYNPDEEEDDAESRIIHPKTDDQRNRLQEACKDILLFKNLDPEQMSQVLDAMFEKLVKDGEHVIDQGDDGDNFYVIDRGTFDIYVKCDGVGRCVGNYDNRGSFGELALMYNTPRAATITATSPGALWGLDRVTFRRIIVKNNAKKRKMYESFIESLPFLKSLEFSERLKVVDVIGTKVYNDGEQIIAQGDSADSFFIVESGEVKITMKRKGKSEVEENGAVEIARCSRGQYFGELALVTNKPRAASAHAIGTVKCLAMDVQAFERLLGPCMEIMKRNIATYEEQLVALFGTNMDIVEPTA
CRFBP-R2 block = blocks CRF-induced signaling of the CRF-BP/CRF-R2 complex; HEK293 CRF-R2/CRF-BP, CRF-induced calcium fluorescence; inhibition, % at 11.8 µM; actives 0.59% (n = 350,000);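 active = inhibition of the ligand-induced calcium signal above about 50% at the single tested concentration, limit read from the data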
An asterisk follows results filed as active; x = no result given; ! = repeats disagree. Compounds with a hit are over-represented: about 1.5% of the library has one in this group of screens.

SMILES	PKA-R1A activ	S100A4 inh HTS	SIRT5 block	PKA-R2B activ	CRFBP-R2 block
COc1ccc(CCNC(=O)c2cccc3c2C(=O)N(C2CCCCC2)C3)cc1OC	-0.7	-5.7	-2.3	-4.7	74.2*
C[C@H]1CN([C@@H](C)CO)C(=O)c2c(c3ccccc3n2C)-c2ccccc2CO[C@H]1CN(C)S(=O)(=O)c1ccc(C(F)(F)F)cc1	x	-3.9	-0.3	x	x
C[C@@H]1CN([C@@H](C)CO)C(=O)CCCn2nncc2CO[C@@H]1CN(C)C(=O)C1CCCCC1	-3.7	2.4	-3.5	-1.1	12.6
Cc1ccc(S(=O)(=O)N(C)C[C@H]2OCCCC[C@H](C)Oc3ccc(NS(=O)(=O)c4ccc(Cl)cc4)cc3C(=O)N([C@H](C)CO)C[C@@H]2C)cc1	x	2.1	24.0*	x	x
CCC(=O)N1CCC2(CC1)CN(CC1CCOCC1)[C@H](CO)c1c2c2ccc(OC)cc2n1C	x	-11.9	2.4	x	x
CCCC#Cc1ccc2c(c1)O[C@@H](CN(C)C(C)=O)[C@H](C)CN([C@H](C)CO)S2(=O)=O	x	11.3	7.9	x	x
C[C@H]1CN([C@@H](C)CO)C(=O)c2cc(NC(=O)Cc3cn(C)c4ccccc34)ccc2O[C@@H]1CN(C)C(=O)Nc1ccc2c(c1)OCO2	x	-4.0	-3.4	x	x
O=C(Cc1ccncc1)NCC[C@H]1CC[C@@H](NC(=O)C2CCC2)[C@H](CO)O1	x	10.7	2.1	x	x
C[C@H](CO)N1C[C@H](C)[C@@H](CN(C)Cc2ccc(Cl)c(Cl)c2)Oc2c(NC(=O)c3ccc(-c4nccs4)cc3)cccc2C1=O	x	10.3	19.1*	x	x
O=C(COc1ccc2c(c1)OCO2)Nc1ccc(Cl)cn1	-4.4	-0.6	25.7*	-3.1	-11.5
O=C(CNC(=O)c1cccc(F)c1)OCC(=O)N1CCCCC1	4.9	x	x	-7.5	2.7
COc1ccc(OCC(O)CN2CCc3ccccc3C2)cc1 (stereo not drawn)	-0.1	-0.9	0.2	-5.8	56.4*
COc1ccc(NC(=O)Nc2ccc3c(c2)C(=O)N([C@@H](C)CO)C[C@H](C)[C@H](CN(C)Cc2ccc(-c4ccccc4)cc2)O3)cc1	x	-46.7	20.0*	x	x
COc1ccccc1C1SCCN1S(=O)(=O)c1ccccc1 (stereo not drawn)	7.8	-1.2	x	-2.8	107.7*
O=C(O)C(c1ccccc1)N1C(=O)/C(=C\c2ccc(-c3ccc(Br)cc3)o2)SC1=S (stereo not drawn)	0.8	-24.5	53.6*	7.1	-56.9
CCOC(=O)C(NCc1ccccn1)(NC(=O)c1cccnc1)C(F)(F)F (stereo not drawn)	-3.7	x	x	-7.8	61.0*
C[C@H]1CN([C@@H](C)CO)C(=O)Cc2cc(NS(=O)(=O)c3ccc(Cl)cc3)ccc2O[C@H]1CN(C)CC1CC1	x	-3.1	-0.6	x	x
COc1cccc2c(=O)n(CC(=O)N3CCCc4ccccc43)ccc12	-12.6	0.6	23.0*	0.0	15.9
COC(C(=O)Nc1ccc(S(=O)(=O)Nc2ccc(F)cc2)cc1)c1ccccc1 (stereo not drawn)	-3.1	x	x	-3.6	-35.8
FC(F)(F)c1cc(C(F)(F)F)c2ccc(N3CCN(c4ccc(Cl)cc4)CC3)nc2n1	-1.7	x	x	-14.1	4.4
Cc1noc(C)c1S(=O)(=O)Nc1cccc2c1O[C@H](CN(C)CC1CC1)[C@H](C)CN([C@H](C)CO)C2=O	x	10.9	-0.5	x	x
CCCNC(=O)[C@@H]1[C@@H](CO)[C@@H]2Cn3c(ccc(-c4cccc(OC)c4)c3=O)[C@@H]2N1C	x	1.3	-2.4	x	x
COc1cccc(CNC(=O)C2CCC(=O)N(CC3CCCCC3)C2)c1OC (stereo not drawn)	-7.0	-6.8	-2.9	0.7	91.9*
O=C(N/N=C/c1ccccn1)c1ccc(Cl)cc1	-6.3	0.9	1.5	-7.4	8.4
C[C@@H]1CCCCO[C@H](CN(C)Cc2ccc(Cl)c(Cl)c2)[C@H](C)CN([C@@H](C)CO)C(=O)c2cc(NS(=O)(=O)c3ccccc3)ccc2O1	x	5.8	16.0*	x	x
SMILES	PKA-R1A activ	S100A4 inh HTS	SIRT5 block	PKA-R2B activ	CRFBP-R2 block
O=C(C[C@H]1C=C[C@@H](NC(=O)C2CCOCC2)[C@@H](CO)O1)NCc1ccncc1	x	20.8	0.0	x	x
Cc1c2cnn(CC(=O)NC3CCCC3)c(=O)c2c(C)n1Cc1ccccc1	-3.0	-1.1	1.7	-6.9	110.9*
COc1ccc(C(=O)NCCS(=O)(=O)N(C)C2CCCCC2)cc1	3.0	-1.6	-2.6	-3.5	50.6*
Cc1ccc(S(=O)(=O)N(C)C[C@H]2OCCCC[C@@H](C)Oc3ccc(NS(=O)(=O)c4ccc(Cl)cc4)cc3C(=O)N([C@@H](C)CO)C[C@H]2C)cc1	x	-0.3	22.1*	x	x
C[C@@H]1CN([C@H](C)CO)C(=O)c2cc(NS(=O)(=O)c3ccccc3)ccc2O[C@@H](C)CCCCO[C@H]1CN(C)Cc1ccc(Cl)c(Cl)c1	x	-0.9	4.4	x	x
Cc1ccc(S(=O)(=O)CC(=O)Nc2ccc3nc(C)sc3c2)cc1	-0.6	-2.5	23.6*	7.2	5.1
COc1ccccc1C(=O)Nc1ccc(-c2nnc(SCC(=O)O)n2C)cc1	-1.8	x	x	-7.1	-21.3
O=C(O)c1ccccc1NS(=O)(=O)c1ccc(N/N=C/c2ccc(O)c(O)c2)c([N+](=O)[O-])c1	-9.3	2.6	20.7*	3.2	25.2
O=C(CN(CC1CCCO1)C(=O)CCC(=O)Nc1ccccn1)NCC1CCCO1 (stereo not drawn)	1.2	x	x	3.3	-21.5
COc1ccccc1-c1noc(-c2cc(OC)c(OC)c(OC)c2)n1	4.1	x	x	3.4	-9.8
O=S(=O)(N[C@@H]1CCCN(Cc2ccc(OCCO)cc2)C1)c1ccccc1	x	10.6	x	x	x
O=C(/C=C/c1ccco1)N(Cc1ccc(Cl)cc1)C1CCS(=O)(=O)C1 (stereo not drawn)	-2.5	-0.9	57.1*	-7.9	-0.3
COc1ccc(CNC(=O)CN2CCN(c3ccc(F)cc3)CC2)cc1	0.1	5.6	0.3	8.8	57.6*
C[C@H]1CN([C@@H](C)CO)C(=O)c2cccc(NS(=O)(=O)c3cn(C)cn3)c2O[C@H]1CN(C)Cc1ccc(Oc2ccccc2)cc1	x	2.0	29.3*	x	x
COC(=O)C1=C(C)N(C)C(C)=C(C(=O)OC)C1c1ccc(F)c(Br)c1	-7.4	x	x	-5.1	54.8*
Cc1ccccc1S(=O)(=O)N1CC[C@@H]2[C@H](CO)N(C)c3ccc(C#Cc4ccc(F)cc4)cc3[C@@H]21	x	-8.4	12.1	x	x
COC(=O)CC(NC(=O)c1ccc(C)cc1)c1ccccc1 (stereo not drawn)	3.3	1.9	x	6.3	15.9
Cc1ccc2cc(CN(Cc3ccc(F)cc3)Cc3nnnn3C3CCCC3)c(=O)[nH]c2c1	-1.4	-2.3	28.8*	-7.7	-43.3
O=C(NC(=S)N1CCCc2ccccc21)c1ccco1	0.5	2.8	21.7*	-3.2	-3.7
CO[C@H]1CN(C)C(=O)c2cc(NC(=O)c3ccno3)ccc2OC[C@H](C)N(S(C)(=O)=O)C[C@@H]1C	x	-8.3	-0.3	x	x
C[C@H](CO)N1C[C@H](C)[C@@H](CN(C)C(=O)Cc2ccccc2)Oc2cc(C3=CCCCC3)ccc2S1(=O)=O	x	14.7	10.7	x	x
CCCC#Cc1cnc2c(c1)C(=O)N([C@@H](C)CO)C[C@@H](C)[C@H](CN(C)S(=O)(=O)c1cccc(OC)c1)O2	x	4.5	29.0*	x	x
COc1cc(CCC(=O)N2CCN(c3ccccc3)CC2)cc(OC)c1OC	-7.0	3.9	28.9*	2.1	3.1
C[C@@H]1CCCCO[C@H](CN(C)Cc2ccncc2)[C@H](C)CN([C@H](C)CO)C(=O)c2cc(NC(=O)c3ccccc3)ccc2O1	x	10.2	4.3	x	x
CC1(C)c2ccccc2N(CC(N)=O)C12C=Cc1ccccc1O2 (stereo not drawn)	-1.6	-65.2	-3.9	3.5	-6.2
